In assay [1] the target is Acetylcholinesterase (Homo sapiens, UniProt P22303). Nature of the assay: Inhibition of acetylcholinesterase (unknown origin) using acetylcholine iodide as substrate preincubated for 15 mins prior to substrate addition by spectrophotometric analysis.
Assay [2] has as its system HCT-116. Nature of the assay: Cytotoxicity against human HCT116 cells after 96 hrs by MTT assay. The assay is classed as functional, cell-based. The settings on record: HCT-116, 96 h. An outline of the steps:
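Cells were seeded at 5000 or 10,000 per well and exposed to medium with various sample concentrations for 96 h, with 0.1% DMSO as vehicle control. MTT (5 mg/mL in PBS) was then added for 4 h at 37 °C, 5% CO2. Formazan was dissolved in DMSO and read at OD 570 nm.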
For orientation: Formazan colour is commonly taken as a measure of viable cells.

Assay [3] relates to HT-29. Nature of the assay: Cytotoxicity against human HT-29 cells after 96 hrs by MTT assay. The assay is classed as functional, cell-based. The settings on record: HT-29, 96 h. An outline of the steps: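 Cells were seeded at 5000 or 10,000 per well and exposed to medium with various sample concentrations for 96 h, with 0.1% DMSO as vehicle control. MTT (5 mg/mL in PBS) was then added for 4 h at 37 °C, 5% CO2. Formazan was dissolved in DMSO and read at OD 570 nm. IC50 is the concentration giving 50% toxicity; duplicate tests, mean ± SD (n = 2).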

A short description of assay [4]: Cytotoxicity against human MES-SA/Dx5 cells after 96 hrs by MTT assay. Type of assay: functional, cell-based. The settings on record: MES-SA/Dx5, 96 h.
Assay [5] in a line: Antioxidant activity assessed as ABTS radical scavenging activity after 10 mins by spectrophotometric analysis. The assay is classed as functional. An outline of the steps:
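ABTS radical cation was made from 7 mM ABTS in water plus potassium persulfate (2.45 mM final), left 12 h in the dark at room temperature, then diluted in methanol to A734 0.706 ± 0.009. 1 mL of this was mixed with 1 mL of methanolic sample at several concentrations. […] Run in triplicate with a BHT positive control.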

Assay [6] can be described thus: Antioxidant activity assessed as H2O2 scavenging activity by NBT reduction assay. The assay is classed as functional. An outline of the steps:
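H2O2 at 43 mM was prepared in 0.1 M phosphate buffer, pH 7.4. 100 µL of test solution was added along with NADH (73 µM), NBT (50 µM) and PMS (15 µM), 500 µL each. Percent H2O2 scavenged = [(Acontrol − Asample)/Acontrol] × 100.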

Assay [7] can be described thus: Antioxidant activity assessed as superoxide radical scavenging activity after 2 mins by NBT reduction assay. The assay is classed as functional. An outline of the steps: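 The 1 mL reaction held 20 mM phosphate buffer pH 7.4, NADH 73 µM, NBT 50 µM, PMS 15 µM and sample at several concentrations. After 2 min at ambient temperature, formazan was read at A562 against a blank. % scavenging was taken vs control. Done three times, with BHT as comparator.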

Assay [8] deals with Radical scavenging activity. Description: Antioxidant activity assessed as DPPH free radical scavenging activity after 30 mins by spectrophotometric analysis. The assay is classed as functional. An outline of the steps:
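Daily methanolic DPPH solution was adjusted to A517 = 1.1. Methanolic sample at several concentrations was added to 1 mL, incubated 30 min at 37 °C, then A517 was read. Scavenging % = [(Acontrol − Asample)/Acontrol] × 100. Run in triplicate with BHT as positive control.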

Assay [9] can be described thus: Antioxidant activity assessed as ABTS radical scavenging activity after 6 mins by spectrophotometric analysis. The assay is classed as functional.
A short description of assay [10]: Antioxidant activity assessed as superoxide radical scavenging activity measured every 30 seconds for 5 mins by spectrophotometric analysis. The assay is classed as functional.
Assay [11] deals with AGS. Description: Cytotoxicity against human AGS cells after 96 hrs by MTT assay. The assay is classed as functional, cell-based.
Assay [12] can be described thus: Antioxidant activity assessed as hydroxyl radical scavenging activity after 20 mins by spectrophotometric analysis. Type of assay: functional.
Assay [13] has as its system PANC-1. Description: Cytotoxicity against human PANC1 cells after 96 hrs by MTT assay. Type of assay: functional, cell-based. The settings on record: PANC-1, 96 h.
Assay [14] relates to K562. Description: Cytotoxicity against human K562 cells after 96 hrs by MTT assay. Type of assay: functional, cell-based. The settings on record: K562, 96 h.
Assay [15] has as its system Radical scavenging activity. Description: Antioxidant activity assessed as DPPH free radical scavenging activity by spectrophotometric analysis. Type of assay: functional. On the technique in general: DPPH is a stable violet radical that fades when it is reduced.
The subject of assay [16] is MT4. Description: Cytotoxicity against human MT4 cells after 96 hrs by MTT assay. The settings on record: MT4, 96 h. Type of assay: functional, cell-based.

Converted amounts (≈) assume the structure as drawn. Where only a bound is given, the exact number is not on record here.

Sequence of Acetylcholinesterase (P22303 whole entry): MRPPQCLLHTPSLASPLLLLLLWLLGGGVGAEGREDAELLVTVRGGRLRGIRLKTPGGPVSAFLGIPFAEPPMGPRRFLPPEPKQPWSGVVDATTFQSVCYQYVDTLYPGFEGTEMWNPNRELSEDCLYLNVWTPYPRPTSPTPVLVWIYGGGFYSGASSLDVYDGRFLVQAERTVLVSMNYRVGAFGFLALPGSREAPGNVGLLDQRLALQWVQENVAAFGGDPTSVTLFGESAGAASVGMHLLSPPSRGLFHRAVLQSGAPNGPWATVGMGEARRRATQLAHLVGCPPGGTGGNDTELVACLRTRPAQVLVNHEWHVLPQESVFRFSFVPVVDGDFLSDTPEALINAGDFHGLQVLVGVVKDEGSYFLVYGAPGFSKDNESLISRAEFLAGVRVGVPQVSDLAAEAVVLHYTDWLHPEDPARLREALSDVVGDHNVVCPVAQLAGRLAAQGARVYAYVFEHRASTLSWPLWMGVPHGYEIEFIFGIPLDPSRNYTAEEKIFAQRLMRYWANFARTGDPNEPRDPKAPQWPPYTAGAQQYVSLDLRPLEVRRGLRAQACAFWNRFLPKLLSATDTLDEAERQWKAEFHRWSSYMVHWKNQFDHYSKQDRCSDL

In the case of `C/C=C(\C)C(=O)OC(C)(C)[C@@H]1Cc2cc3ccc(=O)oc3cc2O1`, the IC50 (usually the midpoint of a concentration-inhibition curve) is over 100 µM in assay [1], 7.6 µM in assay [2] and 0.93 µM in [3].
Turning to `CC(C)=CC(=O)OC(C)(C)[C@@H]1Cc2cc3ccc(=O)oc3cc2O1` [(-)-PRANTSCHIMGIN], the IC50 was 3.1 µM in assay [4], over 100 µM in assay [1], 15 µM in assay [2] and 5.2 µM in [3].
For `Cc1cc(C(C)(C)C)c(O)c(C(C)(C)C)c1` [BUTYLATED HYDROXYTOLUENE], the 50% inhibitory concentration (IC50) in assay [5] was 6.85 µM; in assay [6], 6.38 µM; in [7] it was 7.26 µM; in assay [8] (read-out: IC50), 9.02 µM.
For the compound `O=C(O)/C=C/c1ccc(O)c(O)c1` [CAFFEIC ACID], the IC50 in assay [9] is 0.57 µg/mL (≈ 3.16 µM); in assay [10] it was 0.38 µg/mL (≈ 2.11 µM); in [11], 129 µM; in [12], 0.37 µg/mL (≈ 2.05 µM); in assay [1] it was over 100 µM; in [2], 29.7 µM. Moreover, the figures for the concentration for half-maximal inhibition (IC50) in assay [8] and in assay [3] were 0.39 µg/mL and 27.2 µM, respectively.
Turning to `COc1c2occc2cc2ccc(=O)oc12` [METHOXSALEN], the 50% inhibitory concentration (IC50) was 0.76 µM in [1], over 100 µM in assay [2], over 100 µM in [3] and 83.3 µM in assay [13].
Turning to `CC(=O)O[C@H]1C(=O)[C@@]2(C)[C@H]([C@H](OC(=O)c3ccccc3)[C@]3(O)C[C@H](OC(=O)[C@H](O)[C@@H](NC(=O)c4ccccc4)c4ccccc4)C(C)=C1C3(C)C)[C@]1(OC(C)=O)CO[C@@H]1C[C@@H]2O` [PACLITAXEL], the concentration for half-maximal inhibition (IC50) in [3] is 0.00198 µM.
Take `O=c1ccc2cc3ccoc3cc2o1` [PSORALEN]: the IC50 turned out to be 131 µM in assay [14], 6.48 µM in assay [1], 45.6 µM in [2] and 41.7 µM in [3].
Take `O=c1ccc2ccc(O)cc2o1` [UMBELLIFERONE]: the IC50 in assay [15] was 36.1 µg/mL (≈ 223 µM); in [16], 2340 µM; in assay [2], 8.05 µM; in assay [3], 4.35 µM.

The values above are taken from ChEMBL document CHEMBL2401632, “New bioactive dihydrofuranocoumarins from the roots of the Tunisian Ferula lutea (Poir.) Maire” (Bioorg Med Chem Lett, 2013).
